Data: ChEMBL document CHEMBL4689842, “EUbOPEN Chemogenomics Library wave 1” (2021)

Tested on: Fibroblast
Assay: Multiplex assay against human fibroblast
Type: toxicity, cell-based
Summary of the method: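 Values for tubulin, mitochondrial-mass and membrane-permeability phenotypes are per cents of cells with healthy nuclei. These cells were identified by CellPathfinder machine-learning gating of live cells that had been stained at seeding with Hoechst33342, BioTracker Green Microtubule Cytoskeleton Dye, MitoTracker Red and Annexin V Alexa Fluor 680 and imaged on a CQ1 microscope at 37°C and 5% CO2 after compound addition. The gating first set Hoechst high-intensity objects apart from normal cells, then split normal cells into healthy, pyknosed or fragmented nuclei, and pyknosed cells into mitotic or apoptotic.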

[1] = 12 h, 1 µM, compound concentration 1 uM, replicate 1
[2] = 12 h, 1 µM, compound concentration 1 uM, replicate 2
[3] = 12 h, 10 µM, compound concentration 10 uM, replicate 1
[4] = 12 h, 10 µM, compound concentration 10 uM, replicate 2
[5] = 24 h, 1 µM, compound concentration 1 uM, replicate 1
[6] = 24 h, 1 µM, compound concentration 1 uM, replicate 2
[7] = 24 h, 10 µM, compound concentration 10 uM, replicate 1
[8] = 24 h, 10 µM, compound concentration 10 uM, replicate 2

CC[C@@H]1C(=O)N(C)c2cnc(Nc3ccc(C(=O)NC4CCN(C)CC4)cc3OC)nc2N1C1CCCC1 [BI-2536]
Population Apoptotic (%) [1]: 82% | Population Fragmented Nuclei (%) [1]: 37% | Population Healthy Nuclei (%) [1]: 51% | Population Hoechst High Intensity Objects (%) [1]: 13% | Population Membrane Permeable-Phenotype (%) [1]: 6% | Population Mitotic Cells (%) [1]: 17% | Population Normal (%) [1]: 86% | Population Pyknosed Nuclei (%) [1]: 11% | Population Tubulin-Different-Phenotype (%) [1]: 10% | Total Cell Count [1]: 236 | Population Apoptotic (%) [2]: 100% | Population Fragmented Nuclei (%) [2]: 60% | Population Healthy Nuclei (%) [2]: 35% | Population Hoechst High Intensity Objects (%) [2]: 51% | Population Membrane Permeable-Phenotype (%) [2]: 0% | Population Mitochondria Different-Phenotype (%) [2]: 5% | Population Mitotic Cells (%) [2]: 0% | Population Normal (%) [2]: 48% | Population Pyknosed Nuclei (%) [2]: 4% | Population Tubulin-Different-Phenotype (%) [2]: 0% | Total Cell Count [2]: 98 | Population Fragmented Nuclei (%) [3]: 38% | Population Healthy Nuclei (%) [3]: 50% | Population Hoechst High Intensity Objects (%) [3]: 22% | Population Membrane Permeable-Phenotype (%) [3]: 2% | Population Mitochondria Different-Phenotype (%) [3]: 7% | Population Mitotic Cells (%) [3]: 19% | Population Normal (%) [3]: 77% | Population Pyknosed Nuclei (%) [3]: 11% | Population Tubulin-Different-Phenotype (%) [3]: 31% | Total Cell Count [3]: 347 | Population Apoptotic (%) [4]: 80% | Population Fragmented Nuclei (%) [4]: 50% | Population Healthy Nuclei (%) [4]: 41% | Population Hoechst High Intensity Objects (%) [4]: 26% | Population Membrane Permeable-Phenotype (%) [4]: 3% | Population Mitochondria Different-Phenotype (%) [4]: 25% | Population Mitotic Cells (%) [4]: 20% | Population Normal (%) [4]: 73% | Population Pyknosed Nuclei (%) [4]: 7% | Population Tubulin-Different-Phenotype (%) [4]: 62% | Total Cell Count [4]: 89 | Population Apoptotic (%) [5]: 80% | Population Fragmented Nuclei (%) [5]: 33% | Population Healthy Nuclei (%) [5]: 53% | Population Hoechst High Intensity Objects (%) [5]: 18% | Population Membrane Permeable-Phenotype (%) [5]: 3% | Population Mitochondria Different-Phenotype (%) [5]: 8% | Population Mitotic Cells (%) [5]: 20% | Population Normal (%) [5]: 81% | Population Pyknosed Nuclei (%) [5]: 13% | Population Tubulin-Different-Phenotype (%) [5]: 6% | Total Cell Count [5]: 225 | Population Apoptotic (%) [6]: 100% | Population Fragmented Nuclei (%) [6]: 59% | Population Healthy Nuclei (%) [6]: 38% | Population Hoechst High Intensity Objects (%) [6]: 48% | Population Membrane Permeable-Phenotype (%) [6]: 5% | Population Mitochondria Different-Phenotype (%) [6]: 0% | Population Mitotic Cells (%) [6]: 0% | Population Normal (%) [6]: 51% | Population Pyknosed Nuclei (%) [6]: 2% | Population Tubulin-Different-Phenotype (%) [6]: 11% | Total Cell Count [6]: 92 | Population Apoptotic (%) [7]: 75% | Population Fragmented Nuclei (%) [7]: 35% | Population Healthy Nuclei (%) [7]: 55% | Population Hoechst High Intensity Objects (%) [7]: 36% | Population Membrane Permeable-Phenotype (%) [7]: 1% | Population Mitochondria Different-Phenotype (%) [7]: 21% | Population Mitotic Cells (%) [7]: 25% | Population Normal (%) [7]: 63% | Population Pyknosed Nuclei (%) [7]: 10% | Population Tubulin-Different-Phenotype (%) [7]: 21% | Total Cell Count [7]: 376 | Population Apoptotic (%) [8]: 100% | Population Fragmented Nuclei (%) [8]: 57% | Population Healthy Nuclei (%) [8]: 28% | Population Hoechst High Intensity Objects (%) [8]: 35% | Population Membrane Permeable-Phenotype (%) [8]: 0% | Population Mitochondria Different-Phenotype (%) [8]: 35% | Population Mitotic Cells (%) [8]: 0% | Population Normal (%) [8]: 64% | Population Pyknosed Nuclei (%) [8]: 14% | Population Tubulin-Different-Phenotype (%) [8]: 57% | Total Cell Count [8]: 76

CCOc1ccn(-c2ccc(F)cc2)c(=O)c1C(=O)Nc1ccc(Oc2ccnc(N)c2Cl)c(F)c1 [BMS-777607]
Population Apoptotic (%) [1]: 77% | Population Fragmented Nuclei (%) [1]: 30% | Population Healthy Nuclei (%) [1]: 58% | Population Hoechst High Intensity Objects (%) [1]: 13% | Population Membrane Permeable-Phenotype (%) [1]: 10% | Population Mitochondria Different-Phenotype (%) [1]: 4% | Population Mitotic Cells (%) [1]: 22% | Population Normal (%) [1]: 86% | Population Pyknosed Nuclei (%) [1]: 10% | Population Tubulin-Different-Phenotype (%) [1]: 22% | Total Cell Count [1]: 251 | Population Apoptotic (%) [2]: 100% | Population Fragmented Nuclei (%) [2]: 56% | Population Healthy Nuclei (%) [2]: 39% | Population Hoechst High Intensity Objects (%) [2]: 29% | Population Membrane Permeable-Phenotype (%) [2]: 17% | Population Mitochondria Different-Phenotype (%) [2]: 17% | Population Mitotic Cells (%) [2]: 0% | Population Normal (%) [2]: 70% | Population Pyknosed Nuclei (%) [2]: 3% | Population Tubulin-Different-Phenotype (%) [2]: 47% | Total Cell Count [2]: 82 | Population Apoptotic (%) [3]: 86% | Population Fragmented Nuclei (%) [3]: 27% | Population Healthy Nuclei (%) [3]: 60% | Population Hoechst High Intensity Objects (%) [3]: 15% | Population Membrane Permeable-Phenotype (%) [3]: 1% | Population Mitotic Cells (%) [3]: 13% | Population Normal (%) [3]: 84% | Population Pyknosed Nuclei (%) [3]: 12% | Total Cell Count [3]: 212 | Population Apoptotic (%) [4]: 80% | Population Fragmented Nuclei (%) [4]: 54% | Population Healthy Nuclei (%) [4]: 36% | Population Hoechst High Intensity Objects (%) [4]: 38% | Population Membrane Permeable-Phenotype (%) [4]: 4% | Population Mitochondria Different-Phenotype (%) [4]: 4% | Population Mitotic Cells (%) [4]: 20% | Population Normal (%) [4]: 61% | Population Pyknosed Nuclei (%) [4]: 8% | Population Tubulin-Different-Phenotype (%) [4]: 0% | Total Cell Count [4]: 92 | Population Apoptotic (%) [5]: 85% | Population Fragmented Nuclei (%) [5]: 27% | Population Healthy Nuclei (%) [5]: 62% | Population Hoechst High Intensity Objects (%) [5]: 11% | Population Membrane Permeable-Phenotype (%) [5]: 8% | Population Mitochondria Different-Phenotype (%) [5]: 8% | Population Mitotic Cells (%) [5]: 14% | Population Normal (%) [5]: 88% | Population Pyknosed Nuclei (%) [5]: 10% | Population Tubulin-Different-Phenotype (%) [5]: 19% | Total Cell Count [5]: 226 | Population Apoptotic (%) [6]: 50% | Population Fragmented Nuclei (%) [6]: 63% | Population Healthy Nuclei (%) [6]: 32% | Population Hoechst High Intensity Objects (%) [6]: 31% | Population Membrane Permeable-Phenotype (%) [6]: 10% | Population Mitochondria Different-Phenotype (%) [6]: 21% | Population Mitotic Cells (%) [6]: 50% | Population Normal (%) [6]: 68% | Population Pyknosed Nuclei (%) [6]: 3% | Population Tubulin-Different-Phenotype (%) [6]: 31% | Total Cell Count [6]: 85 | Population Apoptotic (%) [7]: 80% | Population Fragmented Nuclei (%) [7]: 26% | Population Healthy Nuclei (%) [7]: 62% | Population Hoechst High Intensity Objects (%) [7]: 9% | Population Membrane Permeable-Phenotype (%) [7]: 0% | Population Mitochondria Different-Phenotype (%) [7]: 4% | Population Mitotic Cells (%) [7]: 19% | Population Normal (%) [7]: 90% | Total Cell Count [7]: 214 | Population Apoptotic (%) [8]: 50% | Population Fragmented Nuclei (%) [8]: 54% | Population Healthy Nuclei (%) [8]: 35% | Population Hoechst High Intensity Objects (%) [8]: 35% | Population Membrane Permeable-Phenotype (%) [8]: 5% | Population Mitochondria Different-Phenotype (%) [8]: 10% | Population Mitotic Cells (%) [8]: 50% | Population Normal (%) [8]: 64% | Population Pyknosed Nuclei (%) [8]: 10% | Population Tubulin-Different-Phenotype (%) [8]: 0% | Total Cell Count [8]: 88
